According to ChEMBL document CHEMBL1134627, “Synthesis of novel, potent, diol-based HIV-1 protease inhibitors via intermolecular pinacol homocoupling of (2S)-2-benzyloxymethyl-4-phenylbutanal” (J Med Chem, 2001):

Legend:
MT4 [1] = assay: Inhibitory activity against MT-4 cells; type: functional; details: Homo sapiens, read-out: ED50 (the source's name)
Method in brief: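 HIV-induced cytopathic effect measured in MT-4 cells, with cell viability read out using the vital dye XTT. ED50 was calculated from the percent cytoprotection for each compound.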

MT4 [2] = assay: Inhibitory activity against MT-4 cells, in the presence of human serum; type: functional; details: read-out: ED50 (the source's name)
Method in brief: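 HIV cytopathic assay in MT-4 cells run in the presence of 40% human serum, with viability read out using the vital dye XTT. ED50 was calculated from the percent cytoprotection.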

[3] = biological target: Human immunodeficiency virus type 1 protease (Human immunodeficiency virus 1, UniProt Q72874); assay: Inhibitory activity against HIV-1 protease (Escherichia coli)
Method in brief: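 Recombinant HIV-1 protease, cloned and expressed in E. coli. Ki values were determined with a fluorometric assay.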

Row | SMILES | EC50 (MT4 [1]) [nM] | EC50 (MT4 [2]) [nM] | Ki [3] [nM]
1 | CNC(=O)[C@@H](NC(=O)[C@H](OCc1ccccc1)[C@H](O)[C@@H](O)[C@@H](OCc1ccccc1)C(=O)N[C@H](C(=O)NC)C(C)C)C(C)C | 1300 | 34000 | 
2 | O=C(NC1c2ccccc2C[C@H]1O)[C@H](OCc1ccccc1)[C@H](O)[C@@H](O)[C@@H](OCc1ccccc1)C(=O)N[C@H]1c2ccccc2C[C@H]1O (some centres not stated) | 96 | 1500 | 0.6
3 | O=C(NC1c2ccccc2C[C@H]1O)[C@H](CCc1ccccc1)[C@@H](O)[C@H](O)[C@@H](CCc1ccccc1)C(=O)N[C@H]1c2ccccc2C[C@H]1O (some centres not stated) | 93 | 390 | 1.1
4 | CNC(=O)[C@@H](NC(=O)[C@H](CCc1ccccc1)[C@@H](O)[C@H](O)[C@@H](CCc1ccccc1)C(=O)N[C@H](C(=O)NC)C(C)C)C(C)C | 1900 | 1400 | 0.4
5 | O=C(NC1c2ccccc2C[C@H]1O)[C@H](CCc1ccccc1)[C@H](O)[C@H](O)[C@@H](CCc1ccccc1)C(=O)N[C@H]1c2ccccc2C[C@H]1O (some centres not stated) | > 10000 | 15000 | 28
6 | CNC(=O)[C@@H](NC(=O)[C@H](CCc1ccccc1)[C@H](O)[C@H](O)[C@@H](CCc1ccccc1)C(=O)N[C@H](C(=O)NC)C(C)C)C(C)C | > 10000 | > 10000 | 112
